From ChEMBL document CHEMBL1124586, “Carbohydrate biguanides as potential hypoglycemic agents” (1989)

Legend:
Type in all cases: functional
Rattus norvegicus [1] = experiment: Rise in the blood glucose level at 100 mg/kg oral dose in fasted nondiabetic rats
How it was run: (§1)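 Fasted rats (18 h) were given oral drug or vehicle 60 min before 1.0 g/kg oral glucose, with glucose-oxidase readings on tail blood at 0 and 30 min. The change from 0 min was corrected by subtracting the change in vehicle rats given no glucose. Groups were compared with vehicle by ANOVA/Dunnett (p ≤ 0.05). % inhibition = 100(ΔGV − ΔGD)/ΔGV.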

Rattus norvegicus [2] = experiment: Rise in the blood glucose level after 0 min following 200 mg/kg oral dose in fasted nondiabetic rats
How it was run: (§2)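 Rats fasted 18 h, dosed orally (0.5% w/v methylcellulose suspension or aqueous solution; controls got the same vehicle) 60 min before an oral glucose load of 1.0 g/kg. Tail-vein blood was taken just before (0 min) and 30 min after glucose. Whole blood was deproteinized with Ba(OH)2/ZnSO4 and glucose read by glucose oxidase. Values are mean ± SEM, n rats per group.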

Rattus norvegicus [3] = experiment: Percent inhibition of glucose rise, following 200 mg/kg oral dose in fasted nondiabetic rats
How it was run: (§3)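 Rats fasted 18 h were dosed orally around 9 a.m. with drug or vehicle (0.5% w/v methylcellulose suspension or aqueous solution), dosed on salt-free basis by mean group body weight, 60 min before oral glucose 1.0 g/kg. Tail-vein blood at 0 and 30 min, glucose oxidase on deproteinized whole blood. Rise corrected for no-glucose vehicle rats; %inhibition = 100(ΔGV−ΔGD)/ΔGV; mean ± SEM.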

Rattus norvegicus [4] = experiment: Percent inhibition of glucose rise, following 100 mg/kg oral dose in fasted nondiabetic rats; how it was run: as §3
Rattus norvegicus [5] = experiment: Rise in the blood glucose level after 0 min following 100 mg/kg oral dose in fasted nondiabetic rats; how it was run: as §2
Rattus norvegicus [6] = experiment: Rise in the blood glucose level after 30 min following 100 mg/kg oral dose in fasted nondiabetic rats; how it was run: as §2
Rattus norvegicus [7] = experiment: Rise in the blood glucose level after 30 min following 200 mg/kg oral dose in fasted nondiabetic rats; how it was run: as §2
Rattus norvegicus [8] = experiment: Rise in the blood glucose level at 200 mg/kg oral dose in fasted nondiabetic rats; how it was run: as §1
Rattus norvegicus [9] = experiment: Percent inhibition of glucose rise, following 50 mg/kg oral dose in fasted nondiabetic rats; how it was run: as §3
Rattus norvegicus [10] = experiment: Rise in the blood glucose level after 0 min following 150 mg/kg oral dose in fasted nondiabetic rats; how it was run: as §2
Rattus norvegicus [11] = experiment: Rise in the blood glucose level after 0 min following 10 mg/kg oral dose in fasted nondiabetic rats; how it was run: as §2
Rattus norvegicus [12] = experiment: Rise in the blood glucose level at 10 mg/kg oral dose in fasted nondiabetic rats; how it was run: as §1
Rattus norvegicus [13] = experiment: Rise in the blood glucose level after 30 min following 50 mg/kg oral dose in fasted nondiabetic rats; how it was run: as §2
Rattus norvegicus [14] = experiment: Rise in the blood glucose level after 30 min following 150 mg/kg oral dose in fasted nondiabetic rats; how it was run: as §2
Rattus norvegicus [15] = experiment: Percent inhibition of glucose rise, following 300 mg/kg oral dose in fasted nondiabetic rats; how it was run: as §3
Rattus norvegicus [16] = experiment: Percent inhibition of glucose rise, following 150 mg/kg oral dose in fasted nondiabetic rats; how it was run: as §3
Rattus norvegicus [17] = experiment: Rise in the blood glucose level at 300 mg/kg oral dose in fasted nondiabetic rats; how it was run: as §1
Rattus norvegicus [18] = experiment: Rise in the blood glucose level after 0 min following 50 mg/kg oral dose in fasted nondiabetic rats; how it was run: as §2
Rattus norvegicus [19] = experiment: Rise in the blood glucose level after 0 min following 300 mg/kg oral dose in fasted nondiabetic rats; how it was run: as §2
Rattus norvegicus [20] = experiment: Percent inhibition of glucose rise, following 10 mg/kg oral dose in fasted nondiabetic rats; how it was run: as §3
Rattus norvegicus [21] = experiment: Rise in the blood glucose level after 30 min following 10 mg/kg oral dose in fasted nondiabetic rats; how it was run: as §2
Rattus norvegicus [22] = experiment: Rise in the blood glucose level at 50 mg/kg oral dose in fasted nondiabetic rats; how it was run: as §1
Rattus norvegicus [23] = experiment: Rise in the blood glucose level at 150 mg/kg oral dose in fasted nondiabetic rats; how it was run: as §1
Rattus norvegicus [24] = experiment: Rise in the blood glucose level after 30 min following 300 mg/kg oral dose in fasted nondiabetic rats; how it was run: as §2
Rattus norvegicus [25] = experiment: Rise in the glucose level 100 mg/kg oral dose in fasted nondiabetic rats; how it was run: as §1

| Structure (SMILES) | inhibition in vivo at 100 mg/kg (Rattus norvegicus [4]) [%] | Glucose rise (Rattus norvegicus [5]) [mg/dL] | Glucose rise (Rattus norvegicus [6]) [mg/dL] | Glucose rise (Rattus norvegicus [25]) [mg/dL] | other results |
| --- | --- | --- | --- | --- | --- |
| CC1(C)O[C@H]2OC3C(OC(C)(C)O[C@@H]3C/N=C(\N)N=C(N)N)[C@H]2O1 (some centres undefined) | 48 | 78 | 118 | – | Glucose rise (Rattus norvegicus [1]): 40 mg/dL; Glucose rise (Rattus norvegicus [2]): 78 mg/dL; inhibition in vivo at 200 mg/kg (Rattus norvegicus [3]): 45%; Glucose rise (Rattus norvegicus [7]): 121 mg/dL; Glucose rise (Rattus norvegicus [8]): 43 mg/dL |
| N=C(N)NC(=N)NCCc1ccccc1 [PHENFORMIN] | 64 | 70 | 101 | – | Glucose rise (Rattus norvegicus [1]): 31 mg/dL; inhibition in vivo at 50 mg/kg (Rattus norvegicus [9]): 57%; Glucose rise (Rattus norvegicus [10]): 58 mg/dL; Glucose rise (Rattus norvegicus [11]): 61 mg/dL; Glucose rise (Rattus norvegicus [12]): 68 mg/dL; Glucose rise (Rattus norvegicus [13]): 98 mg/dL; Glucose rise (Rattus norvegicus [14]): 84 mg/dL; inhibition in vivo at 300 mg/kg (Rattus norvegicus [15]): 81%; inhibition in vivo at 150 mg/kg (Rattus norvegicus [16]): 71%; Glucose rise (Rattus norvegicus [17]): 21 mg/dL; Glucose rise (Rattus norvegicus [18]): 63 mg/dL; Glucose rise (Rattus norvegicus [19]): 70 mg/dL; inhibition in vivo at 10 mg/kg (Rattus norvegicus [20]): 0%; Glucose rise (Rattus norvegicus [21]): 129 mg/dL; Glucose rise (Rattus norvegicus [22]): 35 mg/dL; Glucose rise (Rattus norvegicus [23]): 26 mg/dL; Glucose rise (Rattus norvegicus [24]): 21 mg/dL |
| CN(C)C(=N)NC(=N)N [METFORMIN] | 41 | 68 | 113 | 45 | – |
| N=C(N)/N=C(\NCCc1ccccc1)NC1OC(CO)[C@@H](O)C(O)[C@H]1O (some centres undefined) | 9 | 74 | 137 | 63 | – |
| CO[C@H]1OC(CNC(=N)NC(=N)N)[C@@H](O)C(O)[C@H]1O (some centres undefined) | 12 | 72 | 133 | 61 | – |
| N=C(N)/N=C(\S)NC1OC(CO)[C@@H](O)C(O)[C@H]1O (some centres undefined) | 9 | 76 | 139 | 63 | – |
| N=C(N)/N=C(\N)NCCC1OC(CO)[C@@H](O)C1O (some centres undefined) | 26 | 74 | 127 | 53 | – |
| CC1(C)OC2C(C/N=C(\N)N=C(N)N)O[C@@H]3OC(C)(C)O[C@@H]3C2O1 (some centres undefined) | -12 | 67 | 141 | 74 | – |
| N=C(N)/N=C(\N)NCC1OC(O)[C@H](O)C(O)C1O (some centres undefined) | -14 | 68 | 145 | 77 | – |
| CC1(C)O[C@@H]2CO[C@@]3(C/N=C(/N)N=C(N)N)OC(C)(C)OC3[C@@H]2O1 (some centres undefined) | -29 | 67 | 152 | 85 | – |
| COC1OC(C/N=C(/N)N=C(N)N)[C@@H](OCc2ccccc2)C(OCc2ccccc2)[C@H]1OCc1ccccc1 (some centres undefined) | 47 | 82 | 123 | 41 | – |
